From PubChem
Hits are enriched below; roughly 3.5% of the tested compounds scored in any of these assays.
PGC1a acetyl inh: lowers PGC1a acetylation signal in U2OS cells. AlphaScreen anti-acetyl-lysine; with virally co-expressed GCN5 acetyltransferase. inhibition, % at 15.6 µM. 350,000 tested, 0.17% active;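 active means every replicate shows inhibition of at least 40%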;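 further: 0% = neutral control wells and 100% = positive control wells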
FGF22 binding: binders of recombinant human FGF22 by thermal shift. SYPRO orange fluorescence; percent of sucrose octasulfate shift, DMSO zero. activity (Tm shift, normalised), % at 9.99 µM. 340,000 tested, 1.5% active. AID 651658;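 active means mean Tm shift, scaled 0 neutral to 100 positive control, at about 1.3% or above, every replicate too, limit read from the data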
Target sequence (Q9HCT0 whole entry, looked up): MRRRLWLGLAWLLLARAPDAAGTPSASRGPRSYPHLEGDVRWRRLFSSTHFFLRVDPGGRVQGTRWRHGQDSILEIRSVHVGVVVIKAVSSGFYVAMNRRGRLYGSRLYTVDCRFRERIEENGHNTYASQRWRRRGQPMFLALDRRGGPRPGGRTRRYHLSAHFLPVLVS
rRNA inh HTS: inhibits bacterial ribosomal RNA function over humanized ribosomes. E. coli WT GFP vs humanized-ribosome RFP mutants, fluorescence, 24 h; active compounds read low; DMSO median 0, no signal -100. GFP signal change (wild-type ribosome), % (test concentration not listed). 350,000 tested, 1.6% active. AID 720706;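 active means significant combined selectivity score with lowered wild-type GFP, culture density cut under 30%, mutant RFP and density less affected; inactive means any of these conditions unmet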
ERAP1 inh: blocks human ERAP1 aminopeptidase activity; Q9NZ08; recombinant ERAP1, Leu-AMC fluorescence, 60 min; inhibition, % at 10.7 µM; 340,000 tested, 0.15% active; AID 652197;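 active means mean replicate inhibition of at least 30%, or all replicates individually reaching that 30% level; inactive means mean below 30% and not every replicate reaching it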;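 further: 0% = neutral control wells and 100% = L-leucinethiol positive control wells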
Cneo AK release: causes C. neoformans cell lysis; lysis activity, % at 15 µM; AID 651654; adenylate kinase release luminescence, 4 h; normalised: neutral wells 0, clomiphene wells 100; 360,000 tested, 0.2% active;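 active means mean lysis activity across replicates of at least 80%, whatever share of replicates individually reach that level; inactive means mean lysis activity below 80%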
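Signal: Adenylate kinase release luminescence | Assay system: Log-phase Cryptococcus neoformans yeast cells | Input: Cells at 5 × 10^6 per mL | Buffer or medium: Fresh YPD growth medium | Compound: Single dose | Schedule: Static 4 h at 37 °C with compound, 1 h detection | Controls: Clomiphene | Read-out: Luminescence rise reflecting yeast cell lysis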
HIV Env fusion: HIV envelope-mediated fusion inhibition; HeLa-JRFL Env/CEM21 cell fusion, luciferase; inhibition, % at 12.3 µM; 360,000 tested, 1.1% active; AID 651610;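 active means mean replicate inhibition score of at least 50 and every replicate individually at or above 50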;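 further: 0% = plate neutral controls and 100% = maraviroc near 300 nM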
* marks the source's active call; other numbers are inactive results; ! = not active in a repeat; [ ] = another dose, or the depositor's remark.

What do the screens show for `O=C(c1ccc(Br)o1)N1CCC(c2nc3ccccc3[nH]2)CC1`?
FGF22 binding: 0; rRNA inh HTS: 0; ERAP1 inh: -4; HIV Env fusion: -1

What do the screens show for `Cc1c(CCC(=O)NCCCCCC(=O)O)c(=O)oc2cc3occ(-c4ccccc4)c3cc12`?
PGC1a acetyl inh: 12; FGF22 binding: 0; rRNA inh HTS: -16; ERAP1 inh: 35*; Cneo AK release: 0; HIV Env fusion: -1

How did O=C(NCc1ccccc1F)c1ccc2c(c1)OCO2 do in these assays?
PGC1a acetyl inh: -10; Cneo AK release: 2; HIV Env fusion: -39

What do the screens show for `CN(C)S(=O)(=O)c1ccc(Cl)c(NC(=O)CSc2nc3c(cc2C#N)C(=O)CC(C)(C)C3)c1`?
FGF22 binding: 0; rRNA inh HTS: 7; ERAP1 inh: 2; Cneo AK release: 4; HIV Env fusion: 7

How did C[C@H](CO)N1C[C@H](C)[C@H](CN(C)S(=O)(=O)c2ccccc2)Oc2ccc(NS(=O)(=O)c3cccs3)cc2CC1=O do in these assays?
PGC1a acetyl inh: 6; FGF22 binding: 0; rRNA inh HTS: 2; ERAP1 inh: -3; Cneo AK release: 3; HIV Env fusion: 64*[16.7 µM]

How did CC(C)COc1ccc(-c2nn(-c3ccccc3)cc2C(=O)Nc2nccs2)cc1 do in these assays?
Cneo AK release: 0; HIV Env fusion: 72*

How did CCc1nnc(NS(=O)(=O)c2ccc(NC(=O)c3ccccc3OC)cc2)s1 do in these assays?
PGC1a acetyl inh: 4; FGF22 binding: 0; rRNA inh HTS: -3; ERAP1 inh: -4; Cneo AK release: 0; HIV Env fusion: 1

What do the screens show for `N#C[C@H]1[C@@H](c2ccccc2)[C@@H](CO)N1C(=O)Cc1ccccc1`?
PGC1a acetyl inh: -9; FGF22 binding: 0; rRNA inh HTS: 3; ERAP1 inh: 1; Cneo AK release: 101*; HIV Env fusion: -4[16.7 µM]

How did COc1cccc2cc(C(=O)C3=C(O)C(=O)N(c4cc(C)on4)C3c3cccs3)oc12 (stereo unspecified) do in these assays?
FGF22 binding: 0; rRNA inh HTS: -26*; ERAP1 inh: 5; Cneo AK release: -1; HIV Env fusion: -9

Results for Cc1ccc(CC(=O)Nc2ccc(F)c([N+](=O)[O-])c2)cc1C ?
FGF22 binding: 0; rRNA inh HTS: 8; ERAP1 inh: 0; HIV Env fusion: -13

What do the screens show for `CS(=O)(=O)c1ccc(Cl)c(NC(=O)CSc2nnc(C3CC3)n2C2CC2)c1`?
PGC1a acetyl inh: 3; FGF22 binding: 1.4*; rRNA inh HTS: -13; ERAP1 inh: -9; Cneo AK release: 0

What do the screens show for `O=C(N/N=C/C=C/c1ccccc1)c1cccs1`?
PGC1a acetyl inh: 1; FGF22 binding: 43*; rRNA inh HTS: 12; ERAP1 inh: 0; HIV Env fusion: 8

What do the screens show for `CCSc1nc(-c2ccccc2)c2cc(Cl)ccc2n1`?
FGF22 binding: 0; ERAP1 inh: 4; HIV Env fusion: 6

Results for COc1ccc(N2CC(C(=O)O)CC2=O)cc1 (stereo unspecified) ?
PGC1a acetyl inh: 1; FGF22 binding: 0; rRNA inh HTS: -2; ERAP1 inh: -2; Cneo AK release: 0

How did CCn1nc(C(=O)OCc2cccc(S(=O)(=O)N(C)C)c2)c2ccccc2c1=O do in these assays?
FGF22 binding: 0; rRNA inh HTS: -25*; ERAP1 inh: -3; HIV Env fusion: -6

How did CCOC(=O)Cc1csc(NC(=S)NC(=O)c2ccc(F)cc2)n1 do in these assays?
PGC1a acetyl inh: 20

Results for COc1ccc(-c2cn(CC[C@@H]3CC[C@H](NS(=O)(=O)c4ccccc4C)[C@@H](CO)O3)nn2)cc1 ?
PGC1a acetyl inh: -11; FGF22 binding: 0; rRNA inh HTS: -7; ERAP1 inh: -1; Cneo AK release: 2; HIV Env fusion: 4[16.7 µM]

Results for C[C@H](CO)N1C[C@H](C)[C@@H](CN(C)S(=O)(=O)c2cn(C)cn2)Oc2ccc(NC(=O)Cn3cnnn3)cc2C1=O ?
PGC1a acetyl inh: 0; FGF22 binding: 44*!; rRNA inh HTS: 4; ERAP1 inh: -1; Cneo AK release: -2

How did COC(=O)c1cccc(-n2sc3ccccc3c2=O)c1 do in these assays?
PGC1a acetyl inh: -2; FGF22 binding: 0; rRNA inh HTS: -14; ERAP1 inh: 86*; Cneo AK release: -1; HIV Env fusion: 16

Results for Cc1ccc(C(=O)C[n+]2cc(-c3ccc(C)cc3)n3c2CCCCC3)cc1 ?
PGC1a acetyl inh: -11; Cneo AK release: 2; HIV Env fusion: 68*

How did CCN1CCN(c2ncnc3c2c(-c2ccccc2)cn3-c2ccc(F)cc2)CC1 do in these assays?
PGC1a acetyl inh: 7; FGF22 binding: 41; rRNA inh HTS: 7; ERAP1 inh: 0; HIV Env fusion: 0

Results for C[C@H](CO)N1C[C@H](C)[C@@H](CN(C)Cc2ccc(C(F)(F)F)cc2)Oc2ccc(NS(=O)(=O)c3ccc(F)cc3)cc2CC1=O ?
PGC1a acetyl inh: 5; FGF22 binding: 0; rRNA inh HTS: -3; ERAP1 inh: -2; Cneo AK release: 5; HIV Env fusion: 42[16.7 µM]

Results for CC[C@@]1(C(=O)OC)N[C@H](CN(C)S(=O)(=O)c2ccc(-c3ccccc3)cc2)[C@@H]2C(=O)N(Cc3ccccc3)C(=O)[C@@H]21 ?
FGF22 binding: 0; ERAP1 inh: -4; Cneo AK release: 4; HIV Env fusion: 138*

What do the screens show for `O=C(/C=C/c1ccco1)N(Cc1cccc(Cl)c1)C1CCS(=O)(=O)C1` (stereo unspecified)?
PGC1a acetyl inh: -1; FGF22 binding: 0; rRNA inh HTS: 2; ERAP1 inh: 3; HIV Env fusion: 9
